≈ marks a conversion by molar mass, not a printed value. Calls of active or inactive are those of the source. The rule behind the calls is not given here.
Tests used:
Usutu virus [1] = assay: Antiviral activity against USUV 3345 isolate Arb276 infected in African green monkey Vero cells assessed as titer reduction in viral progeny production at 15 uM treated for 2 hrs followed by virus removal and subsequent addition of medium containing compound measured after 48 hrs by focus reduction assay; assay type: functional, organism-based; conditions: time 50.0 hrs
Outline: (§1)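 Vero cells seeded 6.5 × 10^4/well, exposed in duplicate for 2 h at 37 °C to virus (MOI 0.1) mixed with compound at 5 or 15 μM. After three washes, medium containing compound was added for 48 h. Supernatants were clarified and titred on Vero by focus reduction (USUV, FFU/ml) or plaque assay (ZIKV, PFU/ml). DMSO-matched infected controls; mean of three experiments.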

Usutu virus [2] = assay: Antiviral activity against USUV 3345 isolate Arb276 infected in African green monkey Vero cells assessed as viral growth inhibition at 0.13 to 100 uM treated immediately after viral infection for 2 hrs by time of addition assay; assay type: functional, organism-based; conditions: dose 0.13-100 µM, in the assay text read “during viral infection” for “immediately after viral infection”
Outline: (§2)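 Time-of-addition assay in Vero. Serial dilutions (100 to 0.13 μM) were added to cells 24 h or 2 h before infection, during the 2 h infection, or post-infection for 24 h (USUV) or 30 h (ZIKV). Cells were fixed in cold acetone-methanol (50:50) and infected cells detected by indirect immunostaining. EC50/EC90 came from variable-slope sigmoidal fits; mean of three independent experiments.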

Usutu virus [3] = assay: Antiviral activity against USUV 3345 isolate Arb276 infected in African green monkey Vero cells assessed as viral growth inhibition at 0.13 to 100 uM pretreated with cells 2 hrs prior to viral infection by time of addition assay; assay type: functional, organism-based; conditions: dose 0.13-100 µM; outline: as §2
Zika virus [4] = assay: Antiviral activity against ZIKV MR766 infected in African green monkey Vero cells assessed as viral growth inhibition at 11 to 100 uM pretreated with virus for 1 hr followed by infection of cells with compound treated-virus for 30 hrs by focus reduction assay relative to control; assay type: functional; conditions: dose 11-100 µM, time 31 hrs
Outline: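 Virus (MOI 0.02) preincubated with compound 1 h at 37 °C, then mixture put on Vero cells (1.2 × 10^4/well, seeded the day before) in DMEM with 2% FBS for 30 h (ZIKV) or 20 h (USUV) at 37 °C. Fixed in cold acetone-methanol, foci immunostained with anti-flavivirus E 4G2 antibody and counted. % infection is relative to DMSO-treated wells. Screen used 100, 33 and 11 μM.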

Zika virus [5] = assay: Antiviral activity against ZIKV MR766 infected in African green monkey Vero cells assessed as viral growth inhibition at 0.13 to 100 uM treated immediately after viral infection for 2 hrs by time of addition assay; assay type: functional, organism-based; conditions: dose 0.13-100 µM, in the assay text read “during viral infection” for “immediately after viral infection”; outline: as §2
[6] = Aqueous solubility in deionized water containing 1.38% DMSO; assay type: physicochemical
Usutu virus [7] = assay: Antiviral activity against USUV 3345 isolate Arb276 infected in African green monkey Vero cells assessed as viral growth inhibition at 0.13 to 100 uM treated immediately after viral infection for 24 hrs by time of addition assay; assay type: functional, organism-based; conditions: dose 0.13-100 µM; outline: as §2
Zika virus [8] = assay: Antiviral activity against ZIKV MR766 infected in African green monkey Vero cells assessed as viral growth inhibition at 0.13 to 100 uM pretreated with cells 24 hrs prior to viral infection by time of addition assay; assay type: functional, organism-based; conditions: dose 0.13-100 µM; outline: as §2
Zika virus [9] = assay: Antiviral activity against ZIKV MR766 infected in African green monkey Vero cells assessed as titer reduction in viral progeny production at 15 uM treated for 2 hrs followed by virus removal and subsequent addition of medium containing compound measured after 48 hrs by plaque reduction assay; assay type: functional, organism-based; conditions: time 50.0 hrs; outline: as §1
Usutu virus [10] = assay: Antiviral activity against USUV 3345 isolate Arb276 infected in African green monkey Vero cells assessed as viral growth inhibition at 0.13 to 100 uM pretreated with cells 24 hrs prior to viral infection by time of addition assay; assay type: functional, organism-based; conditions: dose 0.13-100 µM; outline: as §2
[11] = Cytotoxicity against human A549 cells infected with USUV 3345 isolate Arb276 pretreated with virus for 1 hr followed by infection of cells with compound treated-virus for 20 hrs by MTS assay; assay type: toxicity, cell-based
Outline: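 MTS viability assay. Cells were treated under the same conditions as the antiviral assays. Absorbance was expressed as % of medium-only cells, and CC50 was derived from the curve. Seeding densities were 1.2 × 10^4/well for Vero, 1.3 × 10^4/well for A549 and 1.6 × 10^4/well for Huh7. DMEM with 2% FBS.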

[12] = Solubility in DMSO at 25 degreeC; assay type: physicochemical

SMILES	Activity (Usutu virus [1])	Activity (Usutu virus [2])	Activity (Usutu virus [3])	inhibition (INH) (Zika virus [4])	Activity (Zika virus [5])	solubility [6]	Activity (Usutu virus [7])	Activity (Zika virus [8])	Activity (Zika virus [9])	Activity (Usutu virus [10])	CC50 at 21 h [11]	solubility [12]
O=C1[C@@H]2CCCN2[C@@H](c2ccc([C@H]3C[C@@H](O)[C@@H](CO)O3)cc2)N1c1ccc([N+](=O)[O-])cc1	Active	inactive	inactive	100%	inactive	> 0.947 mg/mL	Active	Active	Active	Active	> 500 µM	96 mg/mL (≈ 218 mM)
O=C1C[C@H](c2ccc([C@H]3N(c4ccc([N+](=O)[O-])cc4)C(=O)[C@@H]4CCCN43)cc2)O[C@@H]1CO	Active	inactive	inactive	100%	inactive	> 0.897 mg/mL	Active	Active	Active	Active	> 500 µM	130 mg/mL (≈ 297 mM)

Source: ChEMBL document CHEMBL5325402, “Exploration of novel hexahydropyrrolo[1,2-e]imidazol-1-one derivatives as antiviral agents against ZIKV and USUV” (Eur J Med Chem, 2023)
